From ChEMBL document CHEMBL3392999 (J Med Chem, 2014) come the findings set out here.

Usually IC50 stands for the concentration that gives 50% inhibition. A higher IC50 goes with weaker potency.

Each structure is given as a SMILES string. Calls of active or inactive are those of the source. No cut-off for these calls is given here. Where only a bound is given, the exact number is not on record here.

The subject of one series is HT-29. Description: Cytotoxicity against human HT-29 cells after 3 days by MTT assay. The settings on record: HT-29, 72 h. It counts as functional, cell-based. The gist of the method: (§1)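 HT-29, MCF-7 and HEK293 cells were grown in DMEM (1 g/L glucose, 2 mM glutamine, antibiotics, amphotericin, 10% FBS). Serial dilutions of compound in DMSO were added to 5 x 10^3 cells/well for 3 days at 37 °C, 5% CO2. MTT was then added for 4 h, formazan was dissolved in 0.04 N HCl/2-propanol and read at 550 nm, in triplicate. IC50 is the 50% growth inhibition. The ratios are HEK293 IC50 over HT-29 or MCF-7 IC50.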
In general terms: Tetrazolium assays rely on reduction of a dye to a coloured formazan, in cell work by metabolically active cells.

The test system of a further series is MCF7. Description: Cytotoxicity against human MCF7 cells after 3 days by MTT assay. The format is functional, cell-based. To be noted: MCF7, 72 h. Summed up:
as §1

A further series deals with HEK293. The experiment in a line: Cytotoxicity against human HEK293 cells after 3 days by MTT assay. It counts as cell-based. To be noted: HEK293, 72 h. Summed up: as §1
The nature of series [1]: Selectivity ratio of IC50 for human HEK293 cells to IC50 for human HT29 cells. It counts as ADME, cell-based. The settings on record: HEK293 cells versus HT29 cells, read-out: Ratio IC50. The gist of the method: as §1
Series [2] can be described thus: Selectivity ratio of IC50 for human HEK293 cells to IC50 for human MCF7 cells. It counts as ADME, cell-based. The settings on record: HEK293 cells versus MCF7 cells, read-out: Ratio IC50. Summed up: as §1
The nature of series [3]: Depolymerization of microtubule cytoskeleton in human A549 cells at 1 uM after 24 hrs by hoechst 33342-based fluorescence microscopy. It counts as cell-based. The gist of the method: (§2)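 A549 cells were cultured overnight on 12 mm round coverslips, then incubated 24 h with ligand or DMSO vehicle. Cells were permeabilized with Triton X-100 and fixed with 3.7% formaldehyde. Microtubules were stained with DM1A anti-α-tubulin monoclonal antibody and DNA with Hoechst 33342, then examined by epifluorescence microscopy with a cooled CCD camera.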

Series [4] has as its system A549. Description: Cell cycle arrest at G2/M phase in human A549 cells at 5 to 10 uM after 20 hrs. The format is functional. Summed up: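 A549 cells (RPMI 1640, 10% FCS, glutamine, antibiotics) were exposed to ligand or DMSO vehicle for 20 h. They were then fixed, RNase-treated and stained with propidium iodide. DNA content was measured by flow cytometry, and G2/M accumulation was read at the lowest concentration giving maximal arrest.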

In series [5] the target is T1, Tubulin (Homo sapiens) (UniProt P68371+Q9H4B7+P0DPH7+P68366+Q13509+Q71U36+P04350+Q3ZCM7+P07437+P68363+Q9BQE3+Q6PEY2+Q13885+Q9BVA1+Q9BUF5). Description: Inhibition of purified tubulin (unknown origin) assessed as critical concentration of tubulin required to produce assembly at 25 uM after 30 mins by spectrophotometry. It counts as protein-complex assay. Summed up: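 Calf-brain tubulin (20 µM) was incubated 30 min at 37 °C in glycerol assembly buffer (3.4 M glycerol, 10 mM sodium phosphate, 1 mM EGTA, 1 mM GTP, pH 6.5) with ligand at varying concentrations or DMSO vehicle. The critical concentration for assembly was then calculated from the processed samples. Values are averages of replicate measurements.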

Another series relates to A2780. Description: Cytotoxicity against human A2780 cells after 24 hrs by MTT assay. The settings on record: A2780, 24 h. It counts as functional, cell-based.
Series [6] in a line: Cytotoxicity against human A2780AD cells after 24 hrs by MTT assay. It counts as functional, cell-based. To be noted: A2780 ADR. The gist of the method: (§3)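 Ovarian carcinoma A2780 and its P-glycoprotein-overexpressing MDR subline A2780AD were cultured in RPMI 1640 with 10% FCS, glutamine, antibiotics and 0.25 units/mL bovine insulin. Cytotoxicity was measured by a modified MTT assay. IC50 is 50% growth inhibition, averaged over three measurements. The resistance factor is A2780AD IC50 divided by A2780 IC50.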

Series [7] in a line: Resistance factor, ratio of IC50 for human A2780AD cells to IC50 for human A2780 cells. The format is functional, A2780 ADR. The gist of the method: as §3
In series [8] the target is T1, Tubulin (Homo sapiens). Description: Inhibition of purified tubulin (unknown origin) assessed as concentration of compound in dichloromethane solvent at 30 uM after 1 hr. The format is protein-complex assay. The gist of the method: (§4)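 In one set, mixtures stood 1 h at 37 °C and were extracted with dichloromethane. In another, microtubules were allowed to assemble and were ultracentrifuged, and the supernatant and pellet were extracted separately. Ligand in each extract was quantified against a 30 µM tubulin-free reference.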

The target of series [9] is T1, Tubulin (Homo sapiens). The experiment in a line: Inhibition of purified tubulin (unknown origin) assessed as concentration of compound in supernatant solution at 30 uM after 1 hr. The format is protein-complex assay. Summed up: as §4
Series [10] has as its target T1, Tubulin (Homo sapiens). The experiment in a line: Inhibition of purified tubulin (unknown origin) assessed as concentration of compound in pellet solution at 30 uM after 1 hr. The format is protein-complex assay. Summed up:
as §4

A short description of series [11]: Depolymerization of microtubule cytoskeleton in human A549 cells assessed as DNA forming a ball without microtubules at 5 uM after 24 hrs by hoechst 33342-based fluorescence microscopy. The format is cell-based. The gist of the method: as §2
Series [12] is described as follows: Depolymerization of microtubule cytoskeleton in human A549 cells assessed as DNA forming a ball without microtubules at 10 uM after 24 hrs by hoechst 33342-based fluorescence microscopy. It counts as cell-based. Summed up:
as §2

Series [13] is described as follows: Depolymerization of microtubule cytoskeleton in human A549 cells assessed as aberrant mitosis at 5 uM after 24 hrs by hoechst 33342-based fluorescence microscopy. The format is cell-based. Summed up:
as §2

Series [14] in a line: Depolymerization of microtubule cytoskeleton in human A549 cells assessed as aberrant mitosis at 10 uM after 24 hrs by hoechst 33342-based fluorescence microscopy. It counts as cell-based. The gist of the method:
as §2

Series [15] can be described thus: Depolymerization of microtubule cytoskeleton in human A549 cells at 50 nM after 24 hrs by hoechst 33342-based fluorescence microscopy. The format is cell-based. The gist of the method: (§5)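 A549 cells grown overnight on 12 mm round coverslips, then 24 h with compound or DMSO vehicle. Cells permeabilized with Triton X100 and fixed in 3.7% formaldehyde. Microtubules stained with DM1A α-tubulin monoclonal antibody, DNA with Hoechst 33342. Examined by epifluorescence microscopy with cooled CCD imaging; mitotic spindles inspected.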

The nature of series [16]: Depolymerization of microtubule cytoskeleton in human A549 cells assessed as DNA forming a ball without microtubules at 50 nM after 24 hrs by hoechst 33342-based fluorescence microscopy. It counts as cell-based. The gist of the method:
as §5

Series [17] is described as follows: Depolymerization of microtubule cytoskeleton in human A549 cells assessed as aberrant mitosis at 50 nM after 24 hrs by hoechst 33342-based fluorescence microscopy. The format is cell-based. Summed up: as §5
Series [18] has as its system A549. The experiment in a line: Cell cycle arrest at G2/M phase in human A549 cells at 50 nM after 20 hrs. It counts as functional, cell-based. Summed up:
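A549 human lung carcinoma cells in RPMI 1640 with 10% FCS, glutamine and antibiotics, exposed for 20 h to compound or DMSO vehicle. Cells were fixed, RNase-treated and stained with propidium iodide. DNA content was measured by flow cytometry to give G2/M fraction.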

Series [19] can be described thus: Depolymerization of microtubule cytoskeleton in human A549 cells at 5 uM after 24 hrs by hoechst 33342-based fluorescence microscopy. The format is cell-based. Summed up:
as §2

On to `COc1cc2c(c(OC)c1OC)-c1ccc(OC)c(=O)cc1[C@@H](NC(=O)CCCCCCCCCCCCCCC(=O)OCCCCC[C@@H]1CC=CC(=O)O1)CC2`, for which the IC50 in the series on HT-29 amounted to 8000 nM; in the series with MCF7, 600 nM; in the series on HEK293 it was 440 nM. For the same compound, the selectivity ratio is less than 0.1 in series [1] and 0.7 in series [2].

On to `COc1cc2c(c(OC)c1OC)-c1ccc(OC)c(=O)cc1[C@@H](NC(=O)CCCC(=O)OCCCCC[C@@H]1CC=CC(=O)O1)CC2`, for which the IC50 with HT-29 was determined as 21000 nM; in the series on MCF7 it was 700 nM; in the series on HEK293, 6000 nM; with A2780, 500 nM; in series [6], 59000 nM. Moreover, the selectivity ratio in series [1] was 0.3; in series [2] it was 8.7. Further, the outcome in [3], in series [11], in series [12], in series [13] and in [14] was Active. Moreover, the Activity in the series with A549 [4] was more than 80%; on Tubulin (Homo sapiens) [5], 6.6 µM; at Tubulin (Homo sapiens) [8], 21.7 µM; on Tubulin (Homo sapiens) [9], 18.1 µM; on Tubulin (Homo sapiens) [10] it was 5.7 µM. Moreover, the “Ratio IC50” value in [7] was found to be 118.

Take `CC(=O)O[C@@]12CO[C@@H]1C[C@H](O)[C@@]1(C)C(=O)[C@H](O)C3=C(C)[C@@H](OC(=O)[C@H](O)[C@@H](NC(=O)OC(C)(C)C)c4ccccc4)C[C@@](O)([C@@H](OC(=O)c4ccccc4)[C@H]21)C3(C)C`: the Activity on Tubulin (Homo sapiens) [5] turned out to be 0.9 µM.

For the compound `COc1cc2c(c(OC)c1OC)-c1ccc(OC)c(=O)cc1[C@@H](NC(C)=O)CC2` [COLCHICINE], the values for the IC50 (with HT-29; with HEK293; in series [6]) were 50 nM, 5 nM and 306 nM, respectively. The outcome (in series [15]; in [16]; in series [17]; in the series on A549 [18]) was Active.

In the case of `COc1cc2c(c(OC)c1OC)-c1ccc(OC)c(=O)cc1[C@@H](NC(=O)CCCCCCCCCCCCCCC(=O)OCCCCC[C@H]1CC=CC(=O)O1)CC2`, the IC50 stood at 30000 nM in the series on HT-29, 500 nM in the series on MCF7 and 500 nM with HEK293. Further, the selectivity ratio in series [1] is less than 0.1; in series [2] it was 1.

`COc1cc2c(c(OC)c1OC)-c1ccc(OC)c(=O)cc1[C@@H](NC(=O)CCCCCCC(=O)OCCCCC[C@@H]1CC=CC(=O)O1)CC2`: the IC50 in the series on HT-29 is 20000 nM; in the series with MCF7 it was 290 nM; in the series with HEK293, 33000 nM. In addition, the selectivity ratio in series [1] was 1.6; in series [2], more than 100.

In the case of `C/C=C/C[C@H](C)[C@@H](OC)[C@@H](C)[C@H](O)C[C@H]1OC(=O)C=C[C@H]1CC` [PIRONETIN], the figures for the selectivity ratio in series [1] and in series [2] were 2.6 and 2.8, respectively. Moreover, on Tubulin (Homo sapiens) [5], the Activity is more than 15 µM. In addition, the IC50 in the series with A2780 stood at 8 nM; in series [6], 25 nM. Besides, in series [7], the “Ratio IC50” value was found to be 3.

With `COc1cc2c(c(OC)c1OC)-c1ccc(OC)c(=O)cc1[C@@H](NC(=O)CCCCCCC(=O)OCCCCC[C@H]1CC=CC(=O)O1)CC2`, the IC50 in the series on HT-29 was found to be 40000 nM; in the series on MCF7, 12000 nM; in the series on HEK293, 700 nM. Besides, the selectivity ratio in series [1] and in series [2] was less than 0.1 throughout.

As to `COc1cc2c(c(OC)c1OC)-c1ccc(OC)c(=O)cc1[C@@H](NC(=O)CCCCCCCCCCC(=O)OCCCCC[C@H]1CC=CC(=O)O1)CC2`, the figures for the concentration for half-maximal inhibition (IC50) in the series with HT-29, with MCF7 and with HEK293 were 40000 nM, 300 nM and 24000 nM, respectively. Moreover, the selectivity ratio turned out to be 0.6 in series [1] and 80 in [2].

As for `COc1cc2c(c(OC)c1OC)-c1ccc(OC)c(=O)cc1[C@@H](NC(=O)CCCCCCCCCCC(=O)OCCCCC[C@@H]1CC=CC(=O)O1)CC2`, the half-inhibitory concentration (IC50) amounted to 18000 nM with HT-29; 330 nM with MCF7; 1400 nM in the series on HEK293; 240 nM in the series on A2780; 26500 nM in [6]. For the same compound, the selectivity ratio in series [1] is less than 0.1; in [2], 4.2. Moreover, the result in series [19], in [11], in series [12], in series [13] and in series [14] was Active. Also, the Activity in the series on A549 [4] was more than 80%; on Tubulin (Homo sapiens) [5], 6.3 µM; at Tubulin (Homo sapiens) [8] it was 6.9 µM; at Tubulin (Homo sapiens) [9] it was 2 µM; at Tubulin (Homo sapiens) [10], 5.7 µM. Besides, the “Ratio IC50” value in series [7] worked out at 110.

Take `COc1cc2c(c(OC)c1OC)-c1ccc(OC)c(=O)cc1[C@@H](NC(=O)CCCC(=O)OCCCCC[C@H]1CC=CC(=O)O1)CC2`: the IC50 turned out to be 65000 nM with HT-29, 19000 nM in the series with MCF7 and 400 nM in the series with HEK293. Also, the selectivity ratio in series [1] and in [2] was less than 0.1 in each case.
